In ChEMBL document CHEMBL1770107, “Design and synthesis of antifungal benzoheterocyclic derivatives by scaffold hopping” (2011) one finds MIC80 data, which are given here for 28 compounds.

Holding throughout (assay type): functional
Test [1] concerns Candida albicans. As to the kind of experiment: Antimicrobial activity against Candida albicans after 24 hrs by NCCLS method. In a few lines:
(§1)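 Broth serial-dilution MIC in 96-well plates, RPMI 1640 buffered with 0.165 M MOPS. Strains from ATCC or clinical isolates; fluconazole reference. MIC = lowest concentration giving ≥80% growth inhibition (turbidity) versus drug-free control. Read at 24 h for Candida spp., 72 h for C. neoformans, 7 days for filamentous fungi.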

Test [2] has as its system Candida albicans. The test is described as follows: Antimicrobial activity against fluconazole resistant Candida albicans clinical isolate after 24 hrs by NCCLS method. The essentials: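 Broth serial dilution in RPMI 1640 buffered with 0.165 M MOPS; clinical isolate. MIC80 is the lowest concentration giving 80% or greater turbidity reduction relative to the drug-free growth control, read at 24 h for Candida. Fluconazole is the reference drug.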

Test [3] concerns Aspergillus fumigatus. The test is described as follows: Antimicrobial activity against Aspergillus fumigatus after 7 days by NCCLS method. The note with it: 168 h. In a few lines:
as §1

The subject of test [4] is Cryptococcus neoformans. The test is described as follows: Antimicrobial activity against Cryptococcus neoformans after 72 hrs by NCCLS method. In a few lines:
as §1

For test [5], the system named is Trichophyton rubrum. As to the kind of experiment: Antimicrobial activity against Trichophyton rubrum after 7 days by NCCLS method. The note with it: 168 h. The essentials:
as §1

Test [6] concerns Nannizzia gypsea. As to the kind of experiment: Antimicrobial activity against Microsporum gypseum after 7 days by NCCLS method. The note with it: 168 h. The essentials: as §1
Test [7] deals with Candida tropicalis. The test is described as follows: Antimicrobial activity against Candida tropicalis after 24 hrs by NCCLS method. The essentials: as §1
In test [8] the test system is Candida parapsilosis. As to the kind of experiment: Antimicrobial activity against Candida parapsilosis after 24 hrs by NCCLS method. The note with it: Lodderomyces parapsilosis. In a few lines: as §1
The subject of test [9] is Pichia kudriavzevii. The test is described as follows: Antimicrobial activity against Candida krusei after 24 hrs by NCCLS method. The essentials:
as §1

≈ marks a conversion by molar mass, not a printed value.

Consider `CCCCCCNCc1nc2ccccc2[nH]1`, for which the MIC80 (commonly the lowest concentration that inhibits either 80% of growth or 80% of the strains tested, depending on the study) is 1 mg/L (≈ 4.32 µM) in test [1]; > 64 mg/L in [2]; > 64 mg/L in test [3]; > 64 mg/L in test [4]; 64 mg/L (≈ 277 µM) in [5]; > 64 mg/L in [6]. Besides, the MIC80 in [7] is > 64 mg/L.
Take `CCCCCCCNCc1nc2ccccc2[nH]1`: the MIC80 is > 64 mg/L in test [1]; 32 mg/L (≈ 130 µM) in test [2]; > 64 mg/L in test [3]; 64 mg/L (≈ 261 µM) in test [4]; 64 mg/L (≈ 261 µM) in test [5]; > 64 mg/L in [6]. Also, the MIC80 in test [7] was > 64 mg/L.
Take `CCCCCCCCNCc1nc2ccccc2[nH]1`: the MIC80 is > 64 mg/L in test [1]; 16 mg/L (≈ 61.7 µM) in [2]; 32 mg/L (≈ 123 µM) in [3]; 16 mg/L (≈ 61.7 µM) in [4]; 16 mg/L (≈ 61.7 µM) in test [5]; 16 mg/L (≈ 61.7 µM) in [6]. In [7], this compound returned an MIC80 of 16 mg/L (≈ 61.7 µM).
As to `CCCCCCNCc1nc2ccccc2o1`, the MIC80 in test [1] was 64 mg/L (≈ 275 µM); in test [2], > 64 mg/L; in test [3], > 64 mg/L; in test [4], 64 mg/L (≈ 275 µM); in [5], 16 mg/L (≈ 68.9 µM); in [6], 16 mg/L (≈ 68.9 µM). Moreover, in test [7], the MIC80 worked out at 64 mg/L (≈ 275 µM).
With `CCCCCCCNCc1nc2ccccc2o1`, the MIC80 came to 64 mg/L (≈ 260 µM) in test [1]; 64 mg/L (≈ 260 µM) in test [2]; 64 mg/L (≈ 260 µM) in test [3]; 16 mg/L (≈ 64.9 µM) in test [4]; 16 mg/L (≈ 64.9 µM) in test [5]; 16 mg/L (≈ 64.9 µM) in test [6]. The same compound gave an MIC80 in test [7] of 64 mg/L (≈ 260 µM).
Turning to `CCCCCCCCNCc1nc2ccccc2o1`, the MIC80 in [1] came to 64 mg/L (≈ 246 µM); in test [2], 64 mg/L (≈ 246 µM); in test [3], 32 mg/L (≈ 123 µM); in test [4], 1 mg/L (≈ 3.84 µM); in test [5], 4 mg/L (≈ 15.4 µM); in test [6], 8 mg/L (≈ 30.7 µM). The compound further came in with an MIC80 in test [7] of 16 mg/L (≈ 61.4 µM).
`CCCCCCNCc1nc2ccccc2s1`: the MIC80 in test [1] was 64 mg/L (≈ 258 µM); in [2], 64 mg/L (≈ 258 µM); in test [3], > 64 mg/L; in test [4], 64 mg/L (≈ 258 µM); in [5], 64 mg/L (≈ 258 µM); in [6] it was 64 mg/L (≈ 258 µM). For the same compound, the MIC80 in [7] amounted to 64 mg/L (≈ 258 µM).
With `CCCCCCCNCc1nc2ccccc2s1`, the MIC80 is 64 mg/L (≈ 244 µM) in [1]; 32 mg/L (≈ 122 µM) in test [2]; > 64 mg/L in [3]; 64 mg/L (≈ 244 µM) in [4]; 16 mg/L (≈ 61 µM) in [5]; 16 mg/L (≈ 61 µM) in test [6]. In test [7], this compound showed an MIC80 of 64 mg/L (≈ 244 µM).
As for `CCCCCCCCNCc1nc2ccccc2s1`, the MIC80 is 64 mg/L (≈ 232 µM) in test [1]; > 64 mg/L in test [2]; > 64 mg/L in [3]; 16 mg/L (≈ 57.9 µM) in [4]; 16 mg/L (≈ 57.9 µM) in test [5]; 64 mg/L (≈ 232 µM) in test [6]. In test [7], the MIC80 was 64 mg/L (≈ 232 µM).
For `CCCCCCn1cnc2ccc(C)cc2c1=O`, the MIC80 in [1], in [3], in test [8], in [4], in [9] and in [7] was > 64 mg/L throughout.
As for `CCCCCCCn1cnc2ccc(C)cc2c1=O`, the MIC80 was > 64 mg/L in test [1]; 64 mg/L (≈ 248 µM) in test [3]; > 64 mg/L in [8]; > 64 mg/L in test [4]; > 64 mg/L in test [9]; > 64 mg/L in test [7].
Turning to `CCCCCCCCn1cnc2ccc(C)cc2c1=O`, the MIC80 in test [1], in [3], in test [8], in test [4], in test [9] and in test [7] was > 64 mg/L in each case.
For the compound `CCCCCCN1CCc2c(c3cc(F)ccc3n2C)C1`, the MIC80 in test [1], in test [3], in [8], in [4], in test [9] and in test [7] was > 64 mg/L each time.
Consider `CCCCCCCN1CCc2c(c3cc(F)ccc3n2C)C1`, for which the MIC80 in [1] was 64 mg/L (≈ 212 µM); in test [3], 64 mg/L (≈ 212 µM); in [8], 64 mg/L (≈ 212 µM); in test [4], > 64 mg/L; in [9], > 64 mg/L; in [7], > 64 mg/L.
Turning to `CCCCCCCCN1CCc2c(c3cc(F)ccc3n2C)C1`, the MIC80 in test [1] was 64 mg/L (≈ 202 µM); in [3], > 64 mg/L; in test [8], 64 mg/L (≈ 202 µM); in test [4], > 64 mg/L; in test [9] it was > 64 mg/L; in test [7] it was > 64 mg/L.
Consider `CCCCCCN1CCc2c(c3cc(Cl)ccc3n2C)C1`, for which the MIC80 in test [1] was > 64 mg/L; in test [3], 64 mg/L (≈ 210 µM); in test [8] it was > 64 mg/L; in [4] it was > 64 mg/L; in test [9], 64 mg/L (≈ 210 µM); in test [7], > 64 mg/L.
With `CCCCCCCN1CCc2c(c3cc(Cl)ccc3n2C)C1`, the MIC80 in test [1], in [3], in test [8], in test [4], in test [9] and in [7] was > 64 mg/L each time.
Turning to `CCCCCCCCN1CCc2c(c3cc(Cl)ccc3n2C)C1`, the MIC80 was > 64 mg/L in test [1]; > 64 mg/L in test [3]; 64 mg/L (≈ 192 µM) in test [8]; > 64 mg/L in test [4]; 64 mg/L (≈ 192 µM) in test [9]; > 64 mg/L in [7].
In the case of `CCCCCCN1CCc2c(c3cc(Br)ccc3n2C)C1`, the MIC80 in [1] was > 64 mg/L; in test [3], 64 mg/L (≈ 183 µM); in test [8], > 64 mg/L; in test [4], > 64 mg/L; in test [9], > 64 mg/L; in [7], > 64 mg/L.
Take `CCCCCCCN1CCc2c(c3cc(Br)ccc3n2C)C1`: the MIC80 was > 64 mg/L in test [1]; > 64 mg/L in test [3]; 64 mg/L (≈ 176 µM) in test [8]; 64 mg/L (≈ 176 µM) in test [4]; > 64 mg/L in test [9]; > 64 mg/L in [7].
For `CCCCCCCCN1CCc2c(c3cc(Br)ccc3n2C)C1`, the MIC80 in [1] was 64 mg/L (≈ 170 µM); in test [3] it was > 64 mg/L; in test [8], 16 mg/L (≈ 42.4 µM); in test [4], 64 mg/L (≈ 170 µM); in [9], > 64 mg/L; in test [7] it was > 64 mg/L.
As for `CCCCCCN1CCc2c(c3cc(I)ccc3n2C)C1`, the MIC80 in [1] is > 64 mg/L; in test [3], > 64 mg/L; in test [8], 64 mg/L (≈ 161 µM); in test [4] it was > 64 mg/L; in [9], > 64 mg/L; in test [7], > 64 mg/L.
As to `CCCCCCCN1CCc2c(c3cc(I)ccc3n2C)C1`, the MIC80 is > 64 mg/L in [1]; > 64 mg/L in [3]; 64 mg/L (≈ 156 µM) in test [8]; > 64 mg/L in [4]; > 64 mg/L in [9]; > 64 mg/L in test [7].
As for `CCCCCCCCN1CCc2c(c3cc(I)ccc3n2C)C1`, the MIC80 in [1] was 64 mg/L (≈ 151 µM); in [3], > 64 mg/L; in test [8], 16 mg/L (≈ 37.7 µM); in test [4] it was > 64 mg/L; in test [9], 64 mg/L (≈ 151 µM); in [7], > 64 mg/L.
Turning to `CCCCCCN1CCc2c(c3cc(C)ccc3n2C)C1`, the MIC80 in test [1] worked out at 64 mg/L (≈ 225 µM); in test [3], 64 mg/L (≈ 225 µM); in test [8], 64 mg/L (≈ 225 µM); in test [4], 64 mg/L (≈ 225 µM); in test [9], 16 mg/L (≈ 56.2 µM); in test [7], 64 mg/L (≈ 225 µM).
In the case of `CCCCCCCN1CCc2c(c3cc(C)ccc3n2C)C1`, the MIC80 in [1] is 16 mg/L (≈ 53.6 µM); in [3], 16 mg/L (≈ 53.6 µM); in [8] it was 16 mg/L (≈ 53.6 µM); in [4] it was > 64 mg/L; in test [9], 64 mg/L (≈ 214 µM); in test [7] it was 64 mg/L (≈ 214 µM).
With `CCCCCCCCN1CCc2c(c3cc(C)ccc3n2C)C1`, the MIC80 was 16 mg/L (≈ 51.2 µM) in test [1]; 16 mg/L (≈ 51.2 µM) in test [3]; 16 mg/L (≈ 51.2 µM) in test [8]; > 64 mg/L in [4]; 64 mg/L (≈ 205 µM) in test [9]; 64 mg/L (≈ 205 µM) in test [7].
For `OC(Cn1cncn1)(Cn1cncn1)c1ccc(F)cc1F` [FLUCONAZOLE], the MIC80 in [1] was 1 mg/L (≈ 3.27 µM); in test [3], > 64 mg/L; in test [8], 1 mg/L (≈ 3.27 µM); in [4] it was 1 mg/L (≈ 3.27 µM); in test [5], 4 mg/L (≈ 13.1 µM); in [6] it was 16 mg/L (≈ 52.2 µM). Further, the values for the MIC80 in test [9] and in [7] were 0.5 mg/L (≈ 1.63 µM) and 1 mg/L (≈ 3.27 µM), respectively.
